Assay results as given in ChEMBL document CHEMBL1154352, “Toll-like receptor 7 selective synthetic oligoribonucleotide agonists: synthesis and structure-activity relationship studies” (J Med Chem, 2009).
The source made the active and inactive calls. The rule behind the calls is not given here.

Columns and labels:
[1] = molecular target: T1, Toll-like receptor 9 (Mus musculus) (UniProt Q9EQU3); assay: Activation of mouse TLR9 expressed in HEK293 assessed as induction of NF-kappaB activity reporter gene assay; format: cell-based
T1 sequence (whole entry): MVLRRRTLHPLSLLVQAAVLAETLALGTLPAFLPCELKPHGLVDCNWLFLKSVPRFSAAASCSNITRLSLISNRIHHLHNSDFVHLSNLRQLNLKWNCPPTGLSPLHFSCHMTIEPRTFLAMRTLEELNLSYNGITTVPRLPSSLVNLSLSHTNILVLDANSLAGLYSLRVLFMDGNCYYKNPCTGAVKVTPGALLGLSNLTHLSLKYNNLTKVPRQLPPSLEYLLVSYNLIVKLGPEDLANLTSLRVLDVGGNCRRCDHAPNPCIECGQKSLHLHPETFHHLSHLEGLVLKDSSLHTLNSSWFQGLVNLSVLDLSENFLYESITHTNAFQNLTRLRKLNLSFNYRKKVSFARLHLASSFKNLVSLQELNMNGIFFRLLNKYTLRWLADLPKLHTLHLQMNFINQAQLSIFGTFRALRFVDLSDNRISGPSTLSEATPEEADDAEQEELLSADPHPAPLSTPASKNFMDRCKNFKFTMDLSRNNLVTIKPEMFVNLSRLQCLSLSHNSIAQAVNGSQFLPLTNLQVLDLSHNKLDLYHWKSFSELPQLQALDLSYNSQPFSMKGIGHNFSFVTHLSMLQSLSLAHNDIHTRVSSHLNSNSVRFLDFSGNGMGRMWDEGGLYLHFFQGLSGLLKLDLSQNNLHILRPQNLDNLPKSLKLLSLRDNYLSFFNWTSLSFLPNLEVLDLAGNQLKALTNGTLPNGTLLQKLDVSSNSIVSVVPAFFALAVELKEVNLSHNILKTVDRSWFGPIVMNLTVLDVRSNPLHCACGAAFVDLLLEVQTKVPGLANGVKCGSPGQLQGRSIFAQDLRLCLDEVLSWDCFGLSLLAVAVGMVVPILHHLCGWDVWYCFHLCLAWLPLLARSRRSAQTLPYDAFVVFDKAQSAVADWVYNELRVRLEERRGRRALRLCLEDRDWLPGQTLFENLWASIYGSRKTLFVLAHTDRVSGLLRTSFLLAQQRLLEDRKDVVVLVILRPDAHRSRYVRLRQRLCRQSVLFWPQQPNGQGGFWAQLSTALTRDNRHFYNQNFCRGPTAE

PBMC = assay: Immunomodulatory activity in human PBMC assessed as induction of TNFalpha at 100 ug/ml after 24 hrs; format: functional, cell-based
Procedure, shortened: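 Human PBMCs plated at 5 × 10^6 cells/mL; compounds dissolved in PBS added at various concentrations, 37 °C for 24 h. Supernatant cytokines/chemokines quantified with human Luminex multiplex kit.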

[2] = molecular target: T2, Toll-like receptor 7 (Homo sapiens) (UniProt Q9NYK1); assay: Activation of human TLR7 expressed in HEK293XL assessed as fold induction of NF-kappaB activity at 50 ug/ml after 18 hrs by reporter gene assay relative to control
T2 sequence (whole entry): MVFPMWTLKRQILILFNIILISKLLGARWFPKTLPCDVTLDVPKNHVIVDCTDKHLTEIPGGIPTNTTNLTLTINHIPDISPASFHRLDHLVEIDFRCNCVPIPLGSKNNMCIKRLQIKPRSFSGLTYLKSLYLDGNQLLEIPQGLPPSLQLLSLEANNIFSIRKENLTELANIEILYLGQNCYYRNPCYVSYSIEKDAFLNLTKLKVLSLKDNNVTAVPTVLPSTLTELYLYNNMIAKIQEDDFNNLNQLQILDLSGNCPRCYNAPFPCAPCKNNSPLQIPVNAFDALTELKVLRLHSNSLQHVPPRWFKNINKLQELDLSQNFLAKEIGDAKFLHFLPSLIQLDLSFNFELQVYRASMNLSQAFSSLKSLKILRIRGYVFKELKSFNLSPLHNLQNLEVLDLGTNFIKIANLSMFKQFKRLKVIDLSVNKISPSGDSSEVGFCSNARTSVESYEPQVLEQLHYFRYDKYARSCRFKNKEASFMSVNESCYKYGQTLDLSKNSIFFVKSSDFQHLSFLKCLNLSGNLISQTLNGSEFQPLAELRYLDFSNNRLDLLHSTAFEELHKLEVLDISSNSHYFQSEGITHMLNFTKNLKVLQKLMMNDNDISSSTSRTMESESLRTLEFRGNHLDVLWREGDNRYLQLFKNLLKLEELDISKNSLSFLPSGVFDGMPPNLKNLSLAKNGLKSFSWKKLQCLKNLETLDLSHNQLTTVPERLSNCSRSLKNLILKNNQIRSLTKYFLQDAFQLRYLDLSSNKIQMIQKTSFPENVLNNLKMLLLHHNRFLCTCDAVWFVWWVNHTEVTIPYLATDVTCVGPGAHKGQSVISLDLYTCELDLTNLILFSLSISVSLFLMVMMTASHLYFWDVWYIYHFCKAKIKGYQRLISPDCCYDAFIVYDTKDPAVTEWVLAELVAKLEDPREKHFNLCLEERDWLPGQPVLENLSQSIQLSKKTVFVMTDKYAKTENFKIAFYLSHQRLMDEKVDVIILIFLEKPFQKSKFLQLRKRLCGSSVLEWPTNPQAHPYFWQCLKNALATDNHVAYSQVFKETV
Procedure, shortened: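 HEK293 cells stably expressing human TLR7 or TLR8, transiently transfected with SEAP reporter plasmid; medium replaced, SIMRA compounds added, 18 h incubation. Supernatant SEAP measured by QuantiBlue; expressed as fold increase in NF-κB activity over PBS control. Tabulated data at 50 μg/mL, representative of three independent experiments.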

Structure (SMILES)	Activity [1]	Activity (PBMC) [pg/mL]	fold change (FC) [2]
Nc1ccn([C@@H]2O[C@H](CO)[C@@H](OP(=O)(S)OC[C@H]3O[C@@H](n4ccc(=O)[nH]c4=O)[C@H](O)[C@@H]3OP(=O)(S)OC[C@H]3O[C@@H](n4ccc5c(=O)[nH]c(N)nc54)[C@H](O)[C@@H]3OP(=O)(S)OC[C@H]3O[C@@H](n4cnc5c(N)ncnc54)[C@H](O)[C@@H]3OP(=O)(S)OC[C@H]3O[C@@H](n4ccc(N)nc4=O)[C@H](O)[C@@H]3OP(=O)(S)OC[C@H]3O[C@@H](n4ccc5c(=O)[nH]c(N)nc54)[C@H](O)[C@@H]3OP(=O)(S)OC[C@H]3O[C@@H](n4cnc5c(N)ncnc54)[C@H](O)[C@@H]3OP(=O)(S)OC[C@H]3O[C@@H](n4ccc5c(=O)[nH]c(N)nc54)[C@H](O)[C@@H]3OP(=O)(S)OC[C@H]3O[C@@H](n4ccc(N)nc4=O)[C@H](O)[C@@H]3OP(=O)(S)OC[C@H]3O[C@@H](n4ccc(=O)[nH]c4=O)[C@H](O)[C@@H]3OP(=O)(S)OC[C@H]3O[C@@H](n4ccc(=O)[nH]c4=O)[C@H](O)[C@@H]3OP(=O)(S)OCC(O)COP(=O)(S)O[C@H]3[C@@H](O)[C@H](n4ccc(=O)[nH]c4=O)O[C@@H]3COP(=O)(S)O[C@H]3[C@@H](O)[C@H](n4ccc(=O)[nH]c4=O)O[C@@H]3COP(=O)(S)O[C@H]3[C@@H](O)[C@H](n4ccc(N)nc4=O)O[C@@H]3COP(=O)(S)O[C@H]3[C@@H](O)[C@H](n4ccc5c(=O)[nH]c(N)nc54)O[C@@H]3COP(=O)(S)O[C@H]3[C@@H](O)[C@H](n4cnc5c(N)ncnc54)O[C@@H]3COP(=O)(S)O[C@H]3[C@@H](O)[C@H](n4ccc5c(=O)[nH]c(N)nc54)O[C@@H]3COP(=O)(S)O[C@H]3[C@@H](O)[C@H](n4ccc(N)nc4=O)O[C@@H]3COP(=O)(S)O[C@H]3[C@@H](O)[C@H](n4cnc5c(N)ncnc54)O[C@@H]3COP(=O)(S)O[C@H]3[C@@H](O)[C@H](n4ccc5c(=O)[nH]c(N)nc54)O[C@@H]3COP(=O)(S)O[C@H]3[C@@H](O)[C@H](n4ccc(=O)[nH]c4=O)O[C@@H]3COP(=O)(S)O[C@H]3[C@@H](O)[C@H](n4ccc(N)nc4=O)O[C@@H]3CO)[C@H]2O)c(=O)n1 (some centres undefined)	inactive	33.4	30
Nc1ccn([C@@H]2O[C@H](COP(=O)(S)O[C@H]3[C@@H](O)[C@H](n4cnc5c(N)ncnc54)O[C@@H]3CO)[C@@H](OP(=O)(S)OC[C@H]3O[C@@H](n4ccc5c(=O)[nH]c(N)nc54)[C@H](O)[C@@H]3OP(=O)(S)OC[C@H]3O[C@@H](n4ccc(=O)[nH]c4=O)[C@H](O)[C@@H]3OP(=O)(S)OC[C@H]3O[C@@H](n4ccc5c(=O)[nH]c(N)nc54)[C@H](O)[C@@H]3OP(=O)(S)OC[C@H]3O[C@@H](n4cnc5c(N)nc(N)nc54)[C@H](O)[C@@H]3OP(=O)(S)OC[C@H]3O[C@@H](n4cnc5c(N)ncnc54)[C@H](O)[C@@H]3OP(=O)(S)OC[C@H]3O[C@@H](n4ccc5c(=O)[nH]c(N)nc54)[C@H](O)[C@@H]3OP(=O)(S)OC[C@H]3O[C@@H](n4ccc(N)nc4=O)[C@H](O)[C@@H]3OP(=O)(S)OC[C@H]3O[C@@H](n4ccc(=O)[nH]c4=O)[C@H](O)[C@@H]3OP(=O)(S)OC[C@H]3O[C@@H](n4ccc(=O)[nH]c4=O)[C@H](O)[C@@H]3OP(=O)(S)OCC(O)COP(=O)(S)O[C@H]3[C@@H](O)[C@H](n4ccc(=O)[nH]c4=O)O[C@@H]3COP(=O)(S)O[C@H]3[C@@H](O)[C@H](n4ccc(=O)[nH]c4=O)O[C@@H]3COP(=O)(S)O[C@H]3[C@@H](O)[C@H](n4ccc(N)nc4=O)O[C@@H]3COP(=O)(S)O[C@H]3[C@@H](O)[C@H](n4ccc5c(=O)[nH]c(N)nc54)O[C@@H]3COP(=O)(S)O[C@H]3[C@@H](O)[C@H](n4cnc5c(N)nc(N)nc54)O[C@@H]3COP(=O)(S)O[C@H]3[C@@H](O)[C@H](n4cnc5c(N)nc(N)nc54)O[C@@H]3COP(=O)(S)O[C@H]3[C@@H](O)[C@H](n4ccc5c(=O)[nH]c(N)nc54)O[C@@H]3COP(=O)(S)O[C@H]3[C@@H](O)[C@H](n4ccc(=O)[nH]c4=O)O[C@@H]3COP(=O)(S)O[C@H]3[C@@H](O)[C@H](n4ccc5c(=O)[nH]c(N)nc54)O[C@@H]3COP(=O)(S)O[C@H]3[C@@H](O)[C@H](n4ccc(N)nc4=O)O[C@@H]3COP(=O)(S)O[C@H]3[C@@H](O)[C@H](n4cnc5c(N)ncnc54)O[C@@H]3CO)[C@H]2O)c(=O)n1 (some centres undefined)	inactive	165	26.8
Nc1ccn([C@@H]2O[C@H](COP(=O)(S)O[C@H]3[C@@H](O)[C@H](n4cnc5c(N)ncnc54)O[C@@H]3COP(=O)(S)O[C@H]3[C@@H](O)[C@H](n4ccc5c(=O)[nH]c(N)nc54)O[C@@H]3COP(=O)(S)O[C@H]3[C@@H](O)[C@H](n4ccc(N)nc4=O)O[C@@H]3COP(=O)(S)O[C@H]3[C@@H](O)[C@H](n4ccc5c(=O)[nH]c(N)nc54)O[C@@H]3COP(=O)(S)O[C@H]3[C@@H](O)[C@H](n4ccc(=O)[nH]c4=O)O[C@@H]3COP(=O)(S)O[C@H]3[C@@H](O)[C@H](n4ccc5c(=O)[nH]c(N)nc54)O[C@@H]3COP(=O)(S)O[C@H]3[C@@H](O)[C@H](n4cnc5c(N)ncnc54)O[C@@H]3COP(=O)(S)O[C@H]3[C@@H](O)[C@H](n4cnc5c(N)ncnc54)O[C@@H]3CO)[C@@H](OP(=O)(S)OC[C@H]3O[C@@H](n4ccc(=O)[nH]c4=O)[C@H](O)[C@@H]3OP(=O)(S)OC[C@H]3O[C@@H](n4ccc(=O)[nH]c4=O)[C@H](O)[C@@H]3OP(=O)(S)OCC(O)COP(=O)(S)O[C@H]3[C@@H](O)[C@H](n4ccc(=O)[nH]c4=O)O[C@@H]3COP(=O)(S)O[C@H]3[C@@H](O)[C@H](n4ccc(=O)[nH]c4=O)O[C@@H]3COP(=O)(S)O[C@H]3[C@@H](O)[C@H](n4ccc(N)nc4=O)O[C@@H]3COP(=O)(S)O[C@H]3[C@@H](O)[C@H](n4cnc5c(N)ncnc54)O[C@@H]3COP(=O)(S)O[C@H]3[C@@H](O)[C@H](n4ccc5c(=O)[nH]c(N)nc54)O[C@@H]3COP(=O)(S)O[C@H]3[C@@H](O)[C@H](n4ccc(N)nc4=O)O[C@@H]3COP(=O)(S)O[C@H]3[C@@H](O)[C@H](n4ccc5c(=O)[nH]c(N)nc54)O[C@@H]3COP(=O)(S)O[C@H]3[C@@H](O)[C@H](n4ccc(=O)[nH]c4=O)O[C@@H]3COP(=O)(S)O[C@H]3[C@@H](O)[C@H](n4ccc5c(=O)[nH]c(N)nc54)O[C@@H]3COP(=O)(S)O[C@H]3[C@@H](O)[C@H](n4cnc5c(N)ncnc54)O[C@@H]3COP(=O)(S)O[C@H]3[C@@H](O)[C@H](n4cnc5c(N)ncnc54)O[C@@H]3CO)[C@H]2O)c(=O)n1 (some centres undefined)	inactive	1.7	20.7
